# Source: ChEMBL document CHEMBL1949625, “Hydroxyl may not be indispensable for raltegravir: Design, synthesis and SAR Studies of raltegravir derivatives as HIV-1 inhibitors” (Eur J Med Chem, 2012)
# Assays:
# [1] = Cytotoxicity against human TZM-bl cells after 48 hrs by MTT assay; assay type: cell-based
# Procedure, shortened: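 TZM-bl cells plated and incubated 18 h at 37 °C, then exposed to compounds for 48 h. MTT (5 mg/mL, 20 uL) added for 3 h at 37 °C; plates shaken 10 min at room temperature. OD550 read with 690 nm reference.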
# [2] = tested on: Human immunodeficiency virus 1; test: Antiviral activity against HIV1 harboring VSV glycoprotein-G co-transfected with luciferase gene infected in human TZM-bl cells assessed as inhibition of viral replication at 10 uM after 48 hrs by microplate luminometer based luciferase assay; assay type: functional; conditions: for inhibition at 10 µM: Human immunodeficiency virus 1, TZM-bl, 48 h
# Procedure, shortened: (§1)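 TZM-bl cells seeded at 10^4 cells/well; next day compounds (from DMSO stocks) added, then pseudotyped virus; final DMSO 2% in all wells. Incubated 48 h at 37 °C, humidified CO2. Steady-glow substrate added directly, lysis 20 min in dark, luciferase luminescence read. AZT and MK-0518 as assay controls. Primary screen run at 10 μM.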
# [3] = tested on: Human immunodeficiency virus 1; test: Antiviral activity against HIV1 harboring VSV glycoprotein-G co-transfected with luciferase gene infected in human TZM-bl cells assessed as inhibition of viral replication after 48 hrs by microplate luminometer based luciferase assay; assay type: functional, organism-based; conditions: Human immunodeficiency virus 1, TZM-bl; procedure, shortened: as §1
Compound,Activity [1],inhibition at 10 µM [2] [%],IC50 [3] [nM],inhibition (INH) [2] [%]
COc1nc(C(C)(C)NC(=O)c2nnc(C)o2)nc(C(=O)NCc2ccc(F)cc2)c1[O-].[K+],Non-toxic,92.9,200,
COc1nc(C(C)(C)NC(=O)c2nnc(C)o2)nc(C(=O)NCc2ccc(F)cc2)c1O,Non-toxic,,,94.1
Cc1nnc(C(=O)NC(C)(C)c2nc(NCc3ccc(F)cc3)c(O)c(C(=O)NCc3ccc(F)cc3)n2)o1,Non-toxic,47.5,,
CC(=O)Oc1c(C(=O)NCc2ccc(F)cc2)nc(C(C)(C)NC(=O)c2nnc(C)o2)n(C)c1=O,Non-toxic,95.1,1,
Cc1nnc(C(=O)NC(C)(C)c2nc(C(=O)NCc3ccc(F)cc3)c(OS(C)(=O)=O)c(=O)n2C)o1,Non-toxic,92.7,2.4,
Cc1nnc(C(=O)NC(C)(C)c2nc(C(=O)NCc3ccc(F)cc3)c(OC(=O)c3ccccc3)c(=O)n2C)o1,Non-toxic,100,4e-05,
Cc1cc(C)c(S(=O)(=O)Oc2c(C(=O)NCc3ccc(F)cc3)nc(C(C)(C)NC(=O)c3nnc(C)o3)n(C)c2=O)c(C)c1,Non-toxic,94.9,0.04,
COc1nc(C(C)(C)NC(=O)c2nnc(C)o2)nc(C(=O)NCc2ccc(F)cc2)c1OC(C)=O,Non-toxic,94.2,7.3,
COc1nc(C(C)(C)NC(=O)c2nnc(C)o2)nc(C(=O)NCc2ccc(F)cc2)c1OS(C)(=O)=O,Non-toxic,88.3,32.8,
COc1nc(C(C)(C)NC(=O)c2nnc(C)o2)nc(C(=O)NCc2ccc(F)cc2)c1OC(=O)c1ccccc1,Non-toxic,93.4,14.7,
COc1nc(C(C)(C)NC(=O)c2nnc(C)o2)nc(C(=O)NCc2ccc(F)cc2)c1OS(=O)(=O)c1c(C)cc(C)cc1C,Non-toxic,79.7,1200,
CCN(CC)C(=O)C(=O)NC(C)(C)c1nc(C(=O)OC)c(OC(=O)c2ccccc2)c(=O)n1C,Non-toxic,-2.7,,
CCN(CC)C(=O)C(=O)NC(C)(C)c1nc(C(=O)NCc2ccc(F)cc2)c(O)c(=O)n1C,Non-toxic,95.5,0.5,
CCN(CC)C(=O)C(=O)NC(C)(C)c1nc(C(=O)NCc2ccc(F)cc2)c(OC(C)=O)c(=O)n1C,Non-toxic,94.2,0.062,
CCN(CC)C(=O)C(=O)NC(C)(C)c1nc(C(=O)NCc2ccc(F)cc2)c(OS(C)(=O)=O)c(=O)n1C,Non-toxic,93.7,0.64,
CCN(CC)C(=O)C(=O)NC(C)(C)c1nc(C(=O)NCc2ccc(F)cc2)c(OC(=O)c2ccccc2)c(=O)n1C,Non-toxic,92.8,8e-05,
CCN(CC)C(=O)C(=O)NC(C)(C)c1nc(C(=O)NCc2ccc(F)cc2)c(OS(=O)(=O)c2c(C)cc(C)cc2C)c(=O)n1C,Non-toxic,77.7,0.3,
CCN(CC)C(=O)C(=O)NC(C)(C)c1nc(OC)c(OC(=O)c2ccccc2)c(C(=O)OC)n1,Non-toxic,19.8,,
CCN(CC)C(=O)C(=O)NC(C)(C)c1nc(OC)c(O)c(C(=O)NCc2ccc(F)cc2)n1,Non-toxic,44.9,,
CCN(CC)C(=O)C(=O)NC(C)(C)c1nc(OC)c(OC(C)=O)c(C(=O)NCc2ccc(F)cc2)n1,Non-toxic,59.3,,
CCN(CC)C(=O)C(=O)NC(C)(C)c1nc(OC)c(OS(C)(=O)=O)c(C(=O)NCc2ccc(F)cc2)n1,Non-toxic,28.6,,
CCN(CC)C(=O)C(=O)NC(C)(C)c1nc(OC)c(OC(=O)c2ccccc2)c(C(=O)NCc2ccc(F)cc2)n1,Non-toxic,52.1,,
CCN(CC)C(=O)C(=O)NC(C)(C)c1nc(OC)c(OS(=O)(=O)c2c(C)cc(C)cc2C)c(C(=O)NCc2ccc(F)cc2)n1,Non-toxic,6,,
Cc1nnc(C(=O)NC(C)(C)c2nc(C(=O)NCc3ccc(F)cc3)c(O)c(=O)n2C)o1 [RALTEGRAVIR POTASSIUM],,95.1,8,
Cc1cn([C@H]2C[C@H](N=[N+]=[N-])[C@@H](CO)O2)c(=O)[nH]c1=O [ZIDOVUDINE],,100,,
